Converted amounts (≈) assume the structure as drawn.
How the values were obtained:
[1] = test system: Human immunodeficiency virus 1; experiment: Antiviral activity against HIV1 infected in human assessed as number of new virions produced by infected CD4 cell at 150 mg, po; assay type: functional
In short: (§1)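 Randomized, double-blind, placebo-controlled trial; HIV-infected adults (CD4 >200 cells/mm3, plasma viral load 5,000–250,000 copies/ml, no antiretrovirals ≥4 weeks), six per cohort, single oral dose. Plasma HIV RNA sampled predose through day 24. Viral-dynamic model (uninfected/infected CD4, virus; Hill-type inhibition of new infection by plasma concentration) fit by maximum likelihood then Bayesian estimation, pharmacokinetic parameters held fixed.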

[2] = test system: Human immunodeficiency virus 1; experiment: Antiviral activity against HIV1 assessed as inhibition of release of CA/p24 from CA-SP1/p25 at 37.8 nM by MAGI assay; assay type: functional; settings: Human immunodeficiency virus 1, MAGI
[3] = test system: Human immunodeficiency virus 1; experiment: Antiviral activity against HIV1 infected in human assessed as number of new virions produced by infected CD4 cell at 75 mg, po; assay type: functional; in short: as §1
[4] = test system: Homo sapiens; experiment: Tlag in HIV1 infected human at 150 mg, po; assay type: ADME, organism-based; settings: in vivo
In short: (§2)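 Single oral dose to HIV-infected adults, six per cohort; plasma sampled 0–48 h and days 3–24. Heparinized plasma, internal-standard spiked, acetonitrile-precipitated, assayed by reverse-phase LC-MS/MS (MRM 583.3→455.2); ranges 20.0–16,000 ng/ml (75 mg) or 100–60,000 ng/ml (150, 250 mg). Oral two-compartment linear model with absorption lag fit by maximum likelihood then Bayesian estimation.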

[5] = test system: Homo sapiens; experiment: Distributional clearance in HIV1 infected human at 150 mg, po; assay type: ADME, organism-based; settings: in vivo; in short: as §2
[6] = test system: Human immunodeficiency virus 1; experiment: Antiviral activity against HIV1 infected in human assessed as growth/production of uninfected CD4 cells at 75 mg, po; assay type: functional; in short: as §1
[7] = test system: Human immunodeficiency virus 1; experiment: Antiviral activity against HIV1 infected in human assessed as maximum rate of viral replication measured as logarithmic viral copies at 75 mg, po; assay type: functional; in short: as §1
[8] = test system: Human immunodeficiency virus 1; experiment: Antiviral activity against HIV1 infected in human assessed as clearance rate of virions at 150 mg, po; assay type: functional; in short: as §1
[9] = test system: Human immunodeficiency virus 1; experiment: Antiviral activity against HIV1 infected in human assessed as growth/production of uninfected CD4 cells at 150 mg, po; assay type: functional; in short: as §1
[10] = test system: Human immunodeficiency virus 1; experiment: Antiviral activity against HIV1 infected in human assessed as death rate constant of uninfected CD4 cells at 150 mg, po; assay type: functional
In short: (§3)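 Randomized, double-blind, placebo-controlled trial in HIV-infected adults (CD4 >200 cells/mm3, plasma viral load 5,000–250,000 copies/ml, off antiretrovirals ≥4 weeks), six per cohort, single oral dose. Plasma drug levels measured by LC-MS/MS; HIV RNA sampled to day 24. Parameters from a viral-dynamic model (Hill-type inhibition of new CD4 infection) fit per subject by maximum likelihood then Bayesian estimation; reported as mean (%CV).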

[11] = test system: Homo sapiens; experiment: Distributional clearance in HIV1 infected human at 75 mg, po; assay type: ADME, organism-based; settings: in vivo; in short: as §2
[12] = test system: Human immunodeficiency virus 1; experiment: Antiviral activity against HIV1 infected in human assessed as inhibition of viral replication at 150 mg, po; assay type: functional, organism-based; in short: as §1
[13] = test system: Homo sapiens; experiment: Distributional clearance in HIV1 infected human at 250 mg, po; assay type: ADME, organism-based; settings: in vivo; in short: as §2
[14] = test system: Human immunodeficiency virus 1; experiment: Antiviral activity against HIV1 infected in human assessed as death rate constant of infected CD4 cells at 75 mg, po; assay type: functional; in short: as §3
[15] = Half life in HIV1 infected human at 250 mg, po; assay type: ADME, organism-based; settings: in vivo; in short: as §2
[16] = Half life in HIV1 infected human at 75 mg, po; assay type: ADME, organism-based; settings: in vivo; in short: as §2
[17] = test system: Homo sapiens; experiment: Toxicity in HIV1 infected human assessed as mortality at 75 to 250 mg, po; assay type: organism-based; settings: in vivo
In short: (§4)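 Safety monitoring of HIV-infected adults given a single oral dose or placebo (randomized, double-blind, six per cohort), followed to day 24 for adverse events, serious adverse events and deaths.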

[18] = Apparent oral clearance in HIV1 infected human at 150 mg, po; assay type: ADME, organism-based; settings: in vivo; in short: as §2
[19] = test system: Plasma; experiment: Stability in human plasma; assay type: ADME, cell-free
[20] = test system: Homo sapiens; experiment: Tlag in HIV1 infected human at 250 mg, po; assay type: ADME, organism-based; settings: in vivo; in short: as §2
[21] = test system: Human immunodeficiency virus 1; experiment: Antiviral activity against HIV1 infected in human assessed as death rate constant of uninfected CD4 cells at 75 mg, po; assay type: functional; in short: as §3
[22] = test system: Homo sapiens; experiment: Effect of CD4 cell count in HIV1 infected human at 150 mg, po after 10 days; assay type: functional
In short: (§5)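 CD4 cell count change from baseline 10 days after a single oral dose in HIV-infected adults (baseline CD4 >200 cells/mm3), six per cohort, placebo-controlled double-blind design; tested by dose and over time.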

[23] = test system: Human immunodeficiency virus 1; experiment: Antiviral activity against HIV1 infected in human assessed as growth/production of uninfected CD4 cells at 250 mg, po; assay type: functional; in short: as §1
[24] = test system: Human immunodeficiency virus 1; experiment: Antiviral activity against HIV1 infected in human assessed as maximum rate of viral replication measured as logarithmic viral copies at 150 mg, po; assay type: functional; in short: as §1
[25] = test system: Homo sapiens; experiment: Effect of CD4 cell count in HIV1 infected human at 75 mg, po after 10 days; assay type: functional; in short: as §5
[26] = test system: Human immunodeficiency virus 1; experiment: Antiviral activity against HIV1 infected in human assessed as rate at which virus infects CD4 cells at 150 mg, po; assay type: functional; in short: as §1
[27] = Half life in HIV1 infected human at 150 mg, po; assay type: ADME, organism-based; settings: in vivo; in short: as §2
[28] = test system: Human immunodeficiency virus 1; experiment: Antiviral activity against HIV1 infected in human assessed as number of new virions produced by infected CD4 cells at 250 mg, po; assay type: functional; in short: as §1
[29] = test system: Homo sapiens; experiment: Tlag in HIV1 infected human at 75 mg, po; assay type: ADME, organism-based; settings: in vivo; in short: as §2
[30] = Apparent oral clearance in HIV1 infected human at 75 mg, po; assay type: ADME, organism-based; settings: in vivo; in short: as §2
[31] = test system: Human immunodeficiency virus 1; experiment: Antiviral activity against HIV1 infected in human assessed as inhibition of viral replication at 250 mg, po; assay type: functional, organism-based; in short: as §1
[32] = test system: Homo sapiens; experiment: Effect of CD4 cell count in HIV1 infected human at 250 mg, po after 10 days; assay type: functional; in short: as §5
[33] = Apparent oral clearance in HIV1 infected human at 250 mg, po; assay type: ADME, organism-based; settings: in vivo; in short: as §2
[34] = test system: Homo sapiens; experiment: Toxicity in HIV1 infected human assessed as incidence of adverse effect at 75 to 250 mg, po; assay type: organism-based; settings: in vivo; in short: as §4
[35] = test system: Human immunodeficiency virus 1; experiment: Antiviral activity against HIV1 infected in human assessed as logarithmic reduction in HIV RNA copies at 75 mg, po relative to baseline; assay type: functional
In short: (§6)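 Randomized, double-blind, placebo-controlled single oral dose in HIV-infected adults (CD4 >200 cells/mm3, viral load 5,000–250,000 copies/ml, off therapy ≥4 weeks), six per cohort. Plasma HIV RNA at screening, predose, 6–48 h and days 3–24; maximum observed log10 drop from baseline per patient, averaged by dose, compared by ANOVA.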

[36] = test system: Human immunodeficiency virus 1; experiment: Antiviral activity against HIV1 infected in human assessed as death rate constant of infected CD4 cells at 250 mg, po; assay type: functional; in short: as §3
[37] = test system: Human immunodeficiency virus 1; experiment: Antiviral activity against HIV1 infected in human assessed as maximum rate of viral replication measured as logarithmic viral copies at 250 mg, po; assay type: functional; in short: as §1
[38] = test system: Human immunodeficiency virus 1; experiment: Antiviral activity against HIV1 infected in human assessed as logarithmic reduction in HIV RNA copies at 250 mg, po relative to baseline; assay type: functional; in short: as §6
[39] = test system: Human immunodeficiency virus 1; experiment: Antiviral activity against HIV1 infected in human assessed as death rate constant of infected CD4 cells at 150 mg, po; assay type: functional; in short: as §3
[40] = test system: Human immunodeficiency virus 1; experiment: Antiviral activity against HIV1 infected in human assessed as clearance rate of virions at 75 mg, po; assay type: functional; in short: as §1
[41] = test system: Human immunodeficiency virus 1; experiment: Antiviral activity against HIV1 infected in human assessed as death rate constant of uninfected CD4 cells at 250 mg, po; assay type: functional; in short: as §3
[42] = test system: Human immunodeficiency virus 1; experiment: Antiviral activity against HIV1 infected in human assessed as clearance rate of virions at 250 mg, po; assay type: functional; in short: as §1
[43] = test system: Human immunodeficiency virus 1; experiment: Antiviral activity against HIV1 infected in human assessed as rate at which virus infects CD4 cells at 75 mg, po; assay type: functional; in short: as §1
[44] = test system: Human immunodeficiency virus 1; experiment: Antiviral activity against HIV1 infected in human assessed as logarithmic reduction in HIV RNA copies at 150 mg, po relative to baseline; assay type: functional; in short: as §6
[45] = test system: Human immunodeficiency virus 1; experiment: Antiviral activity against HIV1 infected in human assessed as rate at which virus infects CD4 cells at 250 mg, po; assay type: functional; in short: as §1
[46] = Half life in po dosed human; assay type: ADME, organism-based; settings: in vivo
[47] = test system: Human immunodeficiency virus 1; experiment: Antiviral activity against HIV1 infected in human assessed as inhibition of viral replication at 75 mg, po; assay type: functional, organism-based; in short: as §1

C=C(C)[C@@H]1CC[C@]2(C(=O)O)CC[C@]3(C)[C@H](CC[C@@H]4[C@@]5(C)CC[C@H](OC(=O)CC(C)(C)C(=O)O)C(C)(C)[C@@H]5CC[C@]43C)[C@@H]12 [BEVIRIMAT]
Activity [1]: 126 | inhibition at 0.0378 µM [2]: 90% | Activity [3]: 137.8 | Tlag [4]: 0.2 h | CLd [5]: 0.48 L/h | Activity [6]: 320.7 mL/h | Activity [7]: 5.13 mL⁻¹ | Activity [8]: 0.071 h⁻¹ | Activity [9]: 1340 mL/h | Activity [10]: 0.0012 h⁻¹ | CLd [11]: 0.48 L/h | EC50 [12]: 0.35 ng/mL (≈ 0.598 nM) | CLd [13]: 0.45 L/h | Activity [14]: 0.013 h⁻¹ | half-life [15]: 62.1 h | half-life [16]: 63.9 h | Activity [17]: Non-toxic | CL/F [18]: 2.67 mL/min | Stability [19]: 95 days | Tlag [20]: 0.15 h | Activity [21]: 0.0031 h⁻¹ | Activity [22]: 121 | Activity [23]: 1856.6 mL/h | Activity [24]: 4.59 mL⁻¹ | Activity [25]: -15 | Activity [26]: 0.028 h⁻¹ | half-life [27]: 55.1 h | Activity [28]: 80.2 | Tlag [29]: 0.18 h | CL/F [30]: 2.83 mL/min | EC50 [31]: 0.55 ng/mL (≈ 0.94 nM) | Activity [32]: 104 | CL/F [33]: 2.83 mL/min | Activity [34]: Non-toxic | Activity [35]: -0.14 mL⁻¹ | Activity [36]: 0.007 h⁻¹ | Activity [37]: 4.46 mL⁻¹ | Activity [38]: -0.46 mL⁻¹ | Activity [39]: 0.017 h⁻¹ | Activity [40]: 0.008 h⁻¹ | Activity [41]: 0.0016 h⁻¹ | Activity [42]: 0.024 h⁻¹ | Activity [43]: 0.14 h⁻¹ | Activity [44]: -0.47 mL⁻¹ | Activity [45]: 0.0349 h⁻¹ | half-life [46]: 55 h | EC50 [47]: 1.19 ng/mL (≈ 2.03 nM)

Reference: ChEMBL document CHEMBL1138530 (Antimicrob Agents Chemother, 2007)
